Target: Neuronal acetylcholine receptor subunit alpha-7 (Homo sapiens, UniProt P36544)
Assay: Positive allosteric modulation activity at human alpha7 nAChR expressed in Xenopus laevis oocytes assessed as increase in acetylcholine-induced channel current by measuring acetylcholine EC50 at 10 uM at -90 mV holding potential preincubated for 2 mins followed by co-application with acetylcholine for 10 secs by two-electrode voltage clamp method (Rvb = 231.8 +/- 2 uM)
Outline: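 ACh concentration-response on α7-expressing Xenopus oocytes, run without compound or after 2 min preincubation with 10 μM compound. Peak currents were normalised to the current evoked by 100 μM ACh alone. Curves were fitted for Emax, ACh EC50 and Hill coefficient, n = 4 per point.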

Sequence of Neuronal acetylcholine receptor subunit alpha-7 (P36544 whole entry): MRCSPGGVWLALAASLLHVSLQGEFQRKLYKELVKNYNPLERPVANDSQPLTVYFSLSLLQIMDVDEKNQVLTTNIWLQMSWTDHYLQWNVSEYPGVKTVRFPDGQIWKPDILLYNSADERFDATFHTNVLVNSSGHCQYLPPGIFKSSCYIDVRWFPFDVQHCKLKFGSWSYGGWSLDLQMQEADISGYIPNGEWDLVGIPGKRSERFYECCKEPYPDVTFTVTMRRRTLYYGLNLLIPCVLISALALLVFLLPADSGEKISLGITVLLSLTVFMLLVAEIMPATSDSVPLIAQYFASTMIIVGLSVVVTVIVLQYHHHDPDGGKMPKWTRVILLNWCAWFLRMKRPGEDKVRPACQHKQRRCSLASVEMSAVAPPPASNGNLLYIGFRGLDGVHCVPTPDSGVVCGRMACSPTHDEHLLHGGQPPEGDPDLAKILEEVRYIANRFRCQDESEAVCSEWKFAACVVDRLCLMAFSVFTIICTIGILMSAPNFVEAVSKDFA

EC50: 258 µM
Structure (SMILES): Cc1cc(-c2cnc(N)c(C(=O)Nc3c(C)cccc3Cl)c2)ccc1F

Reference: BindingDB's records for doi:10.1016/j.bmcl.2019.05.046 (Peking University, 2019)
